From PubChem BioAssay
Neddyl block: inhibitors of human cullin neddylation; P61081+Q13564; TR-FRET cullin neddylation, biochemical; inhibition, % at 25 µM; 360,000 tested, 0.58% active; AID 651699; in the data active means inhibition above about 36%
PfM18AAP inh: PfM18AAP enzyme inhibition | recombinant PfM18AAP, H-Glu-NHMec fluorogenic cleavage | 290,000 tested, 1.2% active | AID 1822 | inhibition, % at 7.35 µM;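 active means inhibition above the campaign mean inhibition over all tested compounds plus 3 SD, cut at about 28% in these data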;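 further: 0% = plate median of test compound wells and 100% = 2 mM ZnCl2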
HKDC1 inh: blocks human hexokinase HKDC1 activity; Q2TB90; recombinant HKDC1, G6PDH/diaphorase resazurin coupled fluorescence; inhibition, % at 20 µM; 340,000 tested, 0.16% active;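 active means inhibition above about 35% when tested at 20 µM, limit read from the data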;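 further: plate controls were DMSO wells with enzyme for no effect and DMSO wells lacking enzyme for full effect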
Target sequence (Q2TB90 whole entry, looked up): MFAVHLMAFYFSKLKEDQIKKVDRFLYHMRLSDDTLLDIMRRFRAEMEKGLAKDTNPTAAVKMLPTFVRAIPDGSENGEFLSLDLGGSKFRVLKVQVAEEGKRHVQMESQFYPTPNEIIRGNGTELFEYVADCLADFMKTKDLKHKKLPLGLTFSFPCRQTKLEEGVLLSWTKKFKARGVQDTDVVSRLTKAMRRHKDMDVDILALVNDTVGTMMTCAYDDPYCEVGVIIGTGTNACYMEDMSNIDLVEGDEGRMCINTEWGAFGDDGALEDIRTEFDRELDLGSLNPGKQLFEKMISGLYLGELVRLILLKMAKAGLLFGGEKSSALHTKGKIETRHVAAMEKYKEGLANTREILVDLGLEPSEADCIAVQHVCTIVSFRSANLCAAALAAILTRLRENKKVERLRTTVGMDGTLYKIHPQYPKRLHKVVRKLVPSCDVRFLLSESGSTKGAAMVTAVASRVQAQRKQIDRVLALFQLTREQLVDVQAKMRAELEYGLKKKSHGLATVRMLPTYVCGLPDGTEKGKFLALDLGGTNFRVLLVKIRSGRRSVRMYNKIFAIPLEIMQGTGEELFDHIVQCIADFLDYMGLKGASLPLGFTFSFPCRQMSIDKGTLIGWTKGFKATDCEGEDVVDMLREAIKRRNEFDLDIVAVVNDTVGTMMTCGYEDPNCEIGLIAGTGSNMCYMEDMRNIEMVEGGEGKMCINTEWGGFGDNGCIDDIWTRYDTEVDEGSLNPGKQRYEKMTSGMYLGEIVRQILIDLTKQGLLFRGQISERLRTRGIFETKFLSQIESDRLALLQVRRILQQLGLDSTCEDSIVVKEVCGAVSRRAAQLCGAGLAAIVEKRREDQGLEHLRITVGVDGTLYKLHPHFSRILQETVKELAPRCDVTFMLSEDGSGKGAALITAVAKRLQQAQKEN
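System: Recombinant HKDC1 hexokinase | Amount: HKDC1 at 5 µg/mL | Reagent: Glucose with 1 mM ATP | Doses: Single 20 µM dose | Incubation: Reaction time 90 min, room temperature, protected from light | Signal: Coupled resazurin fluorescence, excitation 525 nm, emission 613 nm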
PfGluPho inh: PfG6PD (Plasmodium falciparum) enzyme inhibition. PfGluPho enzyme, NADPH resazurin-diaphorase fluorescence. 350,000 tested, 0.78% active. inhibition, % at 20 µM;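 active means inhibition reaching at least a set limit at 20 µM in the primary screen, cut at about 59% in these data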;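 further: 0% = DMSO wells with substrate and 100% = DMSO wells lacking glucose-6-phosphate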
PfG6PD confirm: PfG6PD inhibition, single-dose confirmed; 2,400 tested, 34% active; shares compounds with PfGluPho inh; recombinant PfGluPho, NADPH-diaphorase-resazurin fluorescence; AID 504753; inhibition, % at 20 µM;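 active means inhibition of at least 50% at 20 µM in any single replicate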;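 further: 0% = DMSO with substrate and 100% = DMSO lacking glucose-6-phosphate substrate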
Diaphorase 10uM: inhibits diaphorase or oxidizes, flagging false PfG6PD hits; shares compounds with PfGluPho inh; diaphorase-coupled resazurin reduction, fluorescence, NADPH 10 uM; inhibition, % at 20 µM; 820 tested, 39% active; AID 504862;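 active means average inhibition reaching 50% or more with the compound at 20 µM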;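 further: resorufin red fluorescence formed as diaphorase reduces resazurin using NADPH; 0% = DMSO with enzyme and 100% = DMSO without enzyme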
Diaphorase 30uM: counter-screen for P. falciparum G6PD inhibitors: diaphorase inhibitors, oxidizers; AID 504863; 820 tested, 29% active; Diaphorase/resazurin coupled assay, resorufin fluorescence, 30 uM NADPH; shares compounds with PfGluPho inh; inhibition, % at 20 µM;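 active means inhibition averaging 50% or more, tested at 20 µM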;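 further: 0% = DMSO with enzyme and 100% = DMSO wells lacking diaphorase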
Active calls of the source: *. In the library only some 2.2% were active in any assay of this set; here they are far more common.

For CCOc1ccc(N(CC(=O)N/N=C/c2cc([N+](=O)[O-])ccc2Cl)S(C)(=O)=O)cc1 the results were Neddyl block -32, PfM18AAP inh -8, HKDC1 inh 9, PfGluPho inh 87*, PfG6PD confirm 60*, Diaphorase 10uM 72* and Diaphorase 30uM 46.
Screening CC(OC(=O)CCN=C1NS(=O)(=O)c2ccccc21)C(=O)Nc1ccc(N(C)C)cc1 (stereo not given) returned Neddyl block 11, HKDC1 inh 5, PfGluPho inh 70* and PfG6PD confirm 5.
C(=N\Nc1nc2ccccc2[nH]1)/c1ccccn1 was read as Neddyl block -1, PfM18AAP inh 5, HKDC1 inh -9, PfGluPho inh 64*, PfG6PD confirm 54*, Diaphorase 10uM -27 and Diaphorase 30uM 2.
Screening COc1ccc([C@H]2Cc3cccc(O)c3C(=O)O2)cc1O returned Neddyl block 25, HKDC1 inh -5 and PfGluPho inh 22.
Screening CN1C(=O)N(C)C2(c3ccccc3)NC(=O)NC12c1ccccc1 (stereo not given) returned Neddyl block -3, PfM18AAP inh 9, HKDC1 inh -4 and PfGluPho inh -3.
`COc1ccc(CCNc2nc(C)cc(=O)[nH]2)cc1OC` gave Neddyl block 3, PfM18AAP inh 3, HKDC1 inh 1 and PfGluPho inh -4.
Screening CCCOc1cccc(C(=O)NCCNC(=O)c2cnccn2)c1 returned Neddyl block -1, PfM18AAP inh -2, HKDC1 inh -1 and PfGluPho inh -10.
For S=C(c1ccc(-c2ccccc2Cl)o1)N1CCOCC1 the results were Neddyl block -36, PfM18AAP inh 4, HKDC1 inh -7, PfGluPho inh 62* and PfG6PD confirm 42.
`CN(C)CC1CCC/C(=C/c2ccc(Cl)cc2)C1=O` (stereo not given) gave Neddyl block -2, HKDC1 inh 31, PfGluPho inh 60* and PfG6PD confirm 21.
CCN(CC)c1ccc(N)cc1S(=O)(=O)Nc1ccccc1OC was read as Neddyl block 3, PfM18AAP inh 24, HKDC1 inh -9, PfGluPho inh 67* and PfG6PD confirm 35.
For Cc1ccc(S(=O)(=O)/N=C2/C=C(C3C(=O)CC(C)(C)CC3=O)C(=O)c3ccccc32)cc1 the results were Neddyl block 9, PfM18AAP inh -1, HKDC1 inh 28, PfGluPho inh 72*, PfG6PD confirm 73*, Diaphorase 10uM 43 and Diaphorase 30uM 45.
Screening CCCOc1ccc(-c2c(C(=O)N/N=C(\C)c3cccnc3)nnn2-c2nonc2N)cc1 returned Neddyl block 0, PfM18AAP inh -13, HKDC1 inh -2 and PfGluPho inh 0.
`[O-]/[N+](=C\c1ccccc1)c1ccccc1` gave Neddyl block -16, HKDC1 inh 1 and PfGluPho inh 41.
For COc1ccc(-n2sc3ccccc3c2=O)cc1 the results were Neddyl block -13, PfGluPho inh 125*, PfG6PD confirm 109*, Diaphorase 10uM -26 and Diaphorase 30uM -12.
For COc1ccc(Cn2cc(CN3CC(N4CCCC4)CS3(=O)=O)nn2)cc1 (stereo not given) the results were Neddyl block -5.
`O=C(C[C@H]1C=C[C@@H](NC(=O)Cc2cccnc2)[C@@H](CO)O1)NCc1ccc2c(c1)OCO2` gave Neddyl block -4.
`CN1CCN(C(=S)c2ccc([N+](=O)[O-])cc2)CC1` gave Neddyl block -21, PfM18AAP inh 13, HKDC1 inh -15, PfGluPho inh 61*, PfG6PD confirm 55*, Diaphorase 10uM -18 and Diaphorase 30uM -25.
`O=C(/C=C/C(Cl)(Cl)Cl)Nc1ccc(Cl)cc1` gave Neddyl block -12, HKDC1 inh 2, PfGluPho inh 96* and PfG6PD confirm 18.
For CCN(c1ccccc1)S(=O)(=O)c1ccc(N2CCN(c3ccccc3O)CC2)nc1 the results were Neddyl block -9, HKDC1 inh 4 and PfGluPho inh 29.
For CCOC(=O)c1c(-c2ccc(OC)cc2)csc1NC(=O)CCN1C(=O)c2ccccc2C1=O the results were Neddyl block -26, PfM18AAP inh 23, HKDC1 inh 3, PfGluPho inh 62* and PfG6PD confirm 10.
Screening CN1CCN(C(=O)c2cnn3c(C(F)(F)F)cc(-c4ccc5c(c4)OCO5)nc23)CC1 returned Neddyl block -4, PfM18AAP inh 4, HKDC1 inh 7 and PfGluPho inh 8.
Screening O=C(Nc1nc(-c2ccco2)cs1)c1ccccc1 returned Neddyl block 4, PfM18AAP inh -4, HKDC1 inh 1 and PfGluPho inh 28.
Screening CCC(C)(C)c1nnc(NC(=O)c2cccc([N+](=O)[O-])c2)s1 returned Neddyl block -13, PfM18AAP inh -10, HKDC1 inh -3, PfGluPho inh 116*, PfG6PD confirm 88*, Diaphorase 10uM 93* and Diaphorase 30uM 64*.
CC1CCN(c2ccc(C(=O)Nc3ccc4c(c3)OCO4)cc2[N+](=O)[O-])CC1 was read as Neddyl block -12, PfM18AAP inh 3, HKDC1 inh -4, PfGluPho inh 62* and PfG6PD confirm -13.
`O=C(Nc1sc2c(c1C(=O)O)CCC2)c1ccccc1Cl` gave Neddyl block 10, PfM18AAP inh -4, HKDC1 inh 0 and PfGluPho inh 7.
For CCOc1ccccc1/C=N/NC(=O)c1ccc(Cn2cc([N+](=O)[O-])cn2)o1 the results were Neddyl block -15, PfM18AAP inh 8, HKDC1 inh -2, PfGluPho inh 61* and PfG6PD confirm 35.
`CC1(C)Oc2ccc3ccc(=O)oc3c2[C@@H](O)[C@H]1O` gave HKDC1 inh -7 and PfGluPho inh -7.
O=C(/C=C/c1ccc(Br)cc1)NC(=O)c1ccccc1O was read as Neddyl block 32, PfM18AAP inh -11, HKDC1 inh 0 and PfGluPho inh 4.
Screening CC[C@H](C)[C@H]1CNC(=O)C(=O)N1CC1CCN(CCCc2ccc(OC)c(OC)c2)CC1 returned Neddyl block -13, HKDC1 inh -4 and PfGluPho inh 2.
Screening CCCCNC(=O)C(=O)N/N=C/c1cccc(Br)c1 returned Neddyl block -13, PfM18AAP inh -9, HKDC1 inh -8 and PfGluPho inh 0.
For COc1ccc(-n2c(C)cc(/C=N/Nc3nnc(C)n3N)c2C)cc1 the results were Neddyl block -1, PfM18AAP inh 48*, HKDC1 inh 4, PfGluPho inh 66* and PfG6PD confirm 44.
Screening COc1cc(C(=O)ON=C2C=C(C)C(=O)C(C)=C2)cc(OC)c1OC returned Neddyl block -71, PfM18AAP inh -11, HKDC1 inh -6, PfGluPho inh 80*, PfG6PD confirm 64*, Diaphorase 10uM -1 and Diaphorase 30uM 8.
COc1cccc(/C=N/NC(=S)NC2CC3CC2C2C=CCC32)c1O (stereo not given) was read as Neddyl block 1, PfM18AAP inh -2, HKDC1 inh -2 and PfGluPho inh -17.
